# Data: ChEMBL document CHEMBL3826940, “Amphipathicity Determines Different Cytotoxic Mechanisms of Lysine- or Arginine-Rich Cationic Hydrophobic Peptides in Cancer Cells” (J Med Chem, 2016)
# Test system: HeLa
# Test: Membranolytic activity in human HeLa cells expressing GFP after 5 mins by fluorescence leakage assay
# Type: functional, cell-based
# Summary of the method: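 GFP-expressing HeLa cells (1 × 10^4/well, grown 24 h) were treated with peptides at various concentrations in PBS for 5 min. Supernatant was collected after centrifugation at 1000g and its fluorescence read at 485/535 nm. 1% Triton X-100 defined 100% leakage, and LC50 was calculated from three independent experiments.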
row,Compound,LC50
1,CC(C)C[C@H](NC(=O)[C@H](CCCNC(=N)N)NC(=O)[C@H](CC(C)C)NC(=O)[C@H](CC(C)C)NC(=O)[C@H](CCCNC(=N)N)NC(=O)[C@H](CCCNC(=N)N)NC(=O)[C@H](CC(C)C)NC(=O)[C@H](CCCNC(=N)N)NC(=O)[C@H](CC(C)C)NC(=O)[C@H](CC(C)C)NC(=O)[C@H](CCCNC(=N)N)NC(=O)[C@H](CC(C)C)NC(=O)[C@H](CC(C)C)NC(=O)[C@H](CCCNC(=N)N)NC(=O)CNC(=O)CNC(=O)[C@@H](N)Cc1cnc[nH]1)C(N)=O,25.9 µM
2,H-HGGKLLKLLKKLLKLLK-NH2,3.6 µM
3,H-HGGKLLKLLKLKKLLKL-NH2,38.8 µM
4,H-HGGRLLRLLRRLLRLLR-NH2,3.9 µM
